# Source: ChEMBL document CHEMBL1135583, “Activity of bisphosphonates against Trypanosoma brucei rhodesiense” (J Med Chem, 2002)
# pIC50: −log10 of the molar value.
# Columns and labels:
# [1] = tested on: Trypanosoma brucei rhodesiense; test: Predicted pIC50 against Trypomastigotes Brucei rhodesiense.; type: functional, organism-based
# In short: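 QSAR prediction from a bisphosphonate training set. Structures geometry-optimized by steepest-descent, conjugate-gradient and Newton–Raphson minimization with no internal constraints. Each molecule aligned by rms fit of its P–C–P backbone to the lowest-energy conformer of the template. Models validated by leave-one-out cross-validation.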
# [2] = Therapeutic index measured as the ratio of LD50 (KB cells) to IC50 (T.b. rhodesiense); type: cell-based; conditions: trypanosoma brucei rhodesiense, KB cells versus T. b. rhodesiense; read-out: TI
# In short: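 KB cell growth inhibition measured by Alamar blue to give LD50, the dose lethal to 50% of cells; highest level tested 300 μg/mL. Index computed as LD50 (KB cells) / IC50 (T. b. rhodesiense).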
# [3] = 50% lethal dose for inhibition of KB cells growth; type: cell-based; conditions: human, read-out: LD50 (the source's name)
# In short: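 KB cell line growth measured over a dose-response series by the Alamar blue method. The LD50 is the concentration lethal to 50% of KB cells. The highest level tested was 300 μg/mL; ">" means no inhibition at that level.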
# [4] = tested on: Trypanosoma brucei rhodesiense; test: In vitro growth inhibition of bloodstream-form Trypanosoma brucei rhodesiense Trypomastigotes; type: functional, organism-based
# In short: (§1)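 Bloodstream-form T. b. rhodesiense trypomastigotes, strain STIB 900, grown in vitro with the bisphosphonate. IC50 taken as the drug concentration that cuts parasite proliferation by 50%.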
# [5] = tested on: Trypanosoma brucei rhodesiense; test: Log IC50 brucei Trypomastigotes; type: functional, organism-based; in short: as §1
# [6] = tested on: Trypanosoma brucei rhodesiense; test: (§2) In vitro rescue of growth inhibition of Trypanosoma uM of compound; type: functional
# [7] = tested on: Trypanosoma brucei rhodesiense; test: as §2; type: functional; remark: listed apart in the source
# [8] = tested on: Trypanosoma brucei rhodesiense; test: as §2; type: functional; remark: listed apart in the source
# [9] = tested on: Trypanosoma brucei rhodesiense; test: 50% inhibitory concentration against Trypanosoma brucei rhodesiense; type: functional, organism-based; in short: as §1
# [10] = tested on: Trypanosoma brucei rhodesiense; test: as §2; type: functional; remark: listed apart in the source
# [11] = tested on: Trypanosoma brucei rhodesiense; test: as §2; type: functional; remark: listed apart in the source
# [12] = tested on: Trypanosoma brucei rhodesiense; test: as §2; type: functional; remark: listed apart in the source
# [13] = tested on: Trypanosoma brucei rhodesiense; test: Percent inhibition of Trypanosoma brucei rhodesiense at 1.03 uM of risedronate along with GPP; type: functional
# [14] = tested on: Trypanosoma brucei rhodesiense; test: In vitro growth inhibition of Trypanosoma brucei rhodesiense (risedronate + GPP); type: functional, organism-based
# [15] = tested on: Trypanosoma brucei rhodesiense; test: Percent inhibition of Trypanosoma brucei rhodesiense at 3.09 uM of risedronate along with GPP; type: functional
# In short: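 Rescue assay with bloodstream-form trypomastigotes (strain STIB900) seeded at 1 × 10^5/mL in HMI-18 medium with 20% HIFCS. Bisphosphonate was given as three-fold serial dilutions from 83.5 μM, in triplicate. Geranyl pyrophosphate was added at a final 12.5 μg/mL. Plates were incubated for 72 h at 37 °C in 5% CO2-air, then Alamar Blue was added for 4 h and fluorescence read at 530/585 nm.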
# [16] = tested on: Trypanosoma brucei rhodesiense; test: Percent inhibition of Trypanosoma brucei rhodesiense at 83.54 uM of risedronate along with GPP; type: functional
# [17] = tested on: Trypanosoma brucei rhodesiense; test: Percent inhibition of Trypanosoma brucei rhodesiense at 9.27 uM of risedronate along with GPP; type: functional
# [18] = tested on: Trypanosoma brucei rhodesiense; test: Percent inhibition of Trypanosoma brucei rhodesiense at 27.85 uM of risedronate along with GPP; type: functional
# [19] = tested on: Trypanosoma brucei rhodesiense; test: In vitro rescue of growth inhibition of Trypanosoma brucei rhodesiense [risedronate + farnesol(12.5 ug/mL)]; type: functional, organism-based
# [20] = tested on: Trypanosoma brucei rhodesiense; test: In vitro rescue of growth inhibition of Trypanosoma uM of risedronate along with farnesol (12.5 ug/mL); type: functional
# [21] = tested on: Trypanosoma brucei rhodesiense; test: Percent inhibition of Trypanosoma brucei rhodesiense at 83.54 uM of risedronate along with FPP; type: functional
# [22] = tested on: Trypanosoma brucei rhodesiense; test: Percent inhibition of Trypanosoma brucei rhodesiense at 9.27 uM of risedronate along with FPP; type: functional
# [23] = tested on: Trypanosoma brucei rhodesiense; test: In vitro growth inhibition of Trypanosoma brucei rhodesiense (risedronate + FPP); type: functional, organism-based
# [24] = tested on: Trypanosoma brucei rhodesiense; test: Percent inhibition of Trypanosoma brucei rhodesiense at 27.85 uM of risedronate along with FPP; type: functional
SMILES,pIC50 [1],selectivity ratio [2],CC50 [3],pIC50 [4],also measured
O=P(O)(O)C(O)(CSc1ccncc1)P(=O)(O)O,4.70,> 38,> 746 µM,–,–
Cc1cccnc1NC(P(=O)(O)O)P(=O)(O)O,6.15,267,187 µM,6.15,–
O=P(O)(O)C(O)(Cc1ccccn1)P(=O)(O)O,6.66,63,13.9 µM,–,–
CCCCCNC(P(=O)(O)O)P(=O)(O)O [(PENTYLAMINO)METHYLENEDIPHOSPHONIC ACID],4.30,> 23,> 1150 µM,4.30,–
CCCCCCCCCC(O)(P(=O)(O)O)P(=O)(O)O,–,> 38,> 775 µM,4.69,pIC50 [5]: 4.69
O=P(O)(O)C(O)(Cc1cccnc1)P(=O)(O)O [RISEDRONIC ACID],5.07,29,249 µM,–,Inhibition [6]: 100%; Inhibition [7]: 0%; Inhibition [8]: 23.49%; pIC50 [9]: 5.39; Inhibition [10]: 86.49%; Inhibition [11]: 100%; Inhibition [12]: 19.3%
Nc1ccc(CC(O)(P(=O)(O)O)P(=O)(O)O)cc1,4.40,5,218 µM,–,–
CCCCCCCCCCC(O)(P(=O)(O)O)P(=O)(O)O,–,> 101,> 806 µM,5.10,pIC50 [5]: 5.10
CCCC(O)(P(=O)(O)O)P(=O)(O)O,4.04,> 11,> 967 µM,–,–
CCN(CC)C(P(=O)(O)O)P(=O)(O)O [(DIETHYLAMINO)METHYLENEDIPHOSPHONIC ACID],4.46,24,809 µM,4.46,–
CCCCCCCCNC(P(=O)(O)O)P(=O)(O)O [(OCTYLAMINO)METHYLENEDIPHOSPHONIC ACID],–,39,66.8 µM,5.77,pIC50 [5]: 5.77
Cc1ccnc(NC(P(=O)(O)O)P(=O)(O)O)c1,6.21,208,127 µM,6.21,–
CC(C)=CCC/C(C)=C/COP(=O)(O)OP(=O)(O)O.O=P(O)(O)C(O)(Cc1cccnc1)P(=O)(O)O,–,–,–,–,Inhibition [13]: 0%; pIC50 [14]: 5.43; Inhibition [15]: 44.59%; Inhibition [16]: 100%; Inhibition [17]: 83.7%; Inhibition [18]: 100%
CCCCCN(C)CCC(O)(P(=O)(O)O)P(=O)(O)O [IBANDRONIC ACID],6.02,10,10.1 µM,6.02,–
CC(C)=CCC/C(C)=C/CC/C(C)=C/CO.O=P(O)(O)C(O)(Cc1cccnc1)P(=O)(O)O,–,–,–,–,pIC50 [19]: < 4.08; Inhibition [20]: 0%
O=P(O)(O)C(O)(CCc1cccnc1)P(=O)(O)O,5.77,> 473,> 804 µM,5.77,–
CC(C)CCNC(P(=O)(O)O)P(=O)(O)O [(ISOPENTYLAMINO)METHYLENEDIPHOSPHONIC ACID],3.99,> 11,> 1150 µM,3.99,–
O=P(O)(O)C(NC1CCCCC1)P(=O)(O)O [(CYCLOHEXYLAMINO)METHYLENEDIPHOSPHONIC ACID],4.68,13,271 µM,4.68,–
CN(C)CCC(O)(P(=O)(O)O)P(=O)(O)O [OLPADRONIC ACID],5.27,> 195,> 1050 µM,–,–
CCCCCCCCCCCC(O)(P(=O)(O)O)P(=O)(O)O,–,246,492 µM,5.70,pIC50 [5]: 5.70
O=P(O)(O)C(O)(Cc1c[nH]cn1)P(=O)(O)O,5.07,5,41 µM,–,–
CCCCCC(O)(P(=O)(O)O)P(=O)(O)O,4.20,> 16,> 993 µM,–,–
O=P(O)(O)C(Nc1ccc(Cl)cn1)P(=O)(O)O,4.27,> 19,> 992 µM,4.27,–
O=P(O)(O)C(O)(Cc1ccccc1)P(=O)(O)O,4.67,> 44,> 931 µM,–,–
NCCCCCC(O)(P(=O)(O)O)P(=O)(O)O [NERIDRONIC ACID],–,21,680 µM,–,pIC50 [5]: 4.50
NCCC(O)(P(=O)(O)O)P(=O)(O)O [PAMIDRONIC ACID],–,< 2,156 µM,< 4.00,pIC50 [5]: < 4.00
O=P(O)(O)C(Nc1ccc(Br)cn1)P(=O)(O)O,4.40,2,87 µM,4.40,–
CC(N)CC(O)(P(=O)(O)O)P(=O)(O)O (stereo unspecified),5.11,125,977 µM,5.11,–
CC(C)=CCC/C(C)=C/CC/C(C)=C/COP(=O)(O)OP(=O)(O)O.O=P(O)(O)C(O)(Cc1cccnc1)P(=O)(O)O,–,–,–,–,Inhibition [21]: 64.24%; Inhibition [22]: 0%; pIC50 [23]: 4.18; Inhibition [24]: 25.4%
CCCCC(O)(P(=O)(O)O)P(=O)(O)O,4.00,> 10,> 1040 µM,–,–
